These results are taken from ChEMBL document CHEMBL1275484, “Rifampin and rifaximin resistance in clinical isolates of Clostridium difficile” (Antimicrob Agents Chemother, 2008).

Molecules are shown by their SMILES. In brackets after ≈: the same amount, converted by molar mass.

Type in all cases: functional
Assay [1] concerns Clostridioides difficile. Nature of the assay: Antimicrobial activity against Clostridium difficile isolate 7 by agar dilution method. The gist of the method:
(§1)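 CLSI reference agar dilution for anaerobes, with endpoints read per guideline M11-A7. Rifaximin was dissolved in methanol, diluted in 0.1 M phosphate buffer pH 7.4 with 0.45% SDS, and tested at 0.0009–256 μg/ml. Rifampin was dissolved in methanol, diluted in water, and tested at 0.00001–256 μg/ml. Control strain: C. difficile ATCC […]. Isolates were typed by HindIII REA.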
(In agar dilution, organisms are placed on agar that contains the substance at set levels.)

Assay [2] has as its system Clostridioides difficile. Nature of the assay: Antimicrobial activity against rifaximin-resistant Clostridium difficile isolate 66 expressing RpoB D492N and R505K mutants by agar dilution method. In a few lines:
(§2)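 MICs were found by the CLSI reference agar dilution method for anaerobes, with endpoints read per M11-A7 and C. difficile […] as control. Rifaximin was dissolved in methanol, diluted in 0.1 M phosphate buffer pH 7.4 with 0.45% SDS, and tested at 0.0009–256 μg/ml. Rifampin was dissolved in methanol, diluted in water, and tested at 0.00001–256 μg/ml.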

The subject of assay [3] is Clostridioides difficile. Nature of the assay: Antimicrobial activity against Clostridium difficile isolate 37 by Etest. In a few lines: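 Rifampin MIC by Etest strip on brucella blood agar, run per the strip maker's instructions. Isolates were HindIII REA-typed clinical C. difficile.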
The subject of assay [4] is Clostridioides difficile. Nature of the assay: Antimicrobial activity against Clostridium difficile isolate 72 by agar dilution method. In a few lines:
as §1

Assay [5] concerns Clostridioides difficile. In words: Antimicrobial activity against Clostridium difficile isolate 13 by agar dilution method. The gist of the method:
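MIC by CLSI reference agar dilution for anaerobes, with endpoints read per M11-A7 and C. difficile […] as control. Rifaximin was dissolved in methanol, diluted in 0.1 M phosphate buffer pH 7.4 plus 0.45% SDS, and tested at 0.0009–256 μg/ml. Rifampin was dissolved in methanol, diluted in water, and tested at 0.00001–256 μg/ml.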

For assay [6], the system named is Clostridioides difficile. In words: Antimicrobial activity against Clostridium difficile isolate 46 by Etest. In a few lines:
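Rifampin Etest strips were run on brucella blood agar following the manufacturer's instructions to give an MIC. Clinical isolates were typed by HindIII REA.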

The subject of assay [7] is Clostridioides difficile. In words: Antimicrobial activity against rifaximin-resistant Clostridium difficile isolate 17 expressing RpoB H502N and I548M mutants by agar dilution method. The gist of the method: as §2
For assay [8], the system named is Clostridioides difficile. In words: Antimicrobial activity against Clostridium difficile isolate 72 by Etest. In a few lines: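 Rifampin MIC by Etest on brucella blood agar, run per the strip manufacturer's instructions, against clinical isolates typed by HindIII REA.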
Assay [9] deals with Clostridioides difficile. Nature of the assay: Antimicrobial activity against rifaximin-resistant Clostridium difficile isolate 26 expressing RpoB R505K mutant by Etest. In a few lines: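 Rifampin Etest on clinical C. difficile isolates typed by HindIII REA, run per the strip manufacturer's instructions on brucella blood agar, with the MIC read from the strip.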

For `CO[C@H]1/C=C/O[C@@]2(C)Oc3c(C)c(O)c4c(O)c(c(/C=N/N5CCN(C)CC5)c(O)c4c3C2=O)NC(=O)/C(C)=C\C=C\[C@H](C)[C@H](O)[C@@H](C)[C@@H](O)[C@@H](C)[C@H](OC(C)=O)[C@@H]1C` [RIFAMPIN], the MIC against Clostridioides difficile [1] was 0.06 ng/mL (≈ 0.0729 nM); in the assay on Clostridioides difficile [2], more than 256000 ng/mL; in the assay on Clostridioides difficile [3], less than 2 ng/mL; in the assay with Clostridioides difficile [4], 0.06 ng/mL (≈ 0.0729 nM); against Clostridioides difficile [5] it was 0.09 ng/mL (≈ 0.109 nM); in the assay with Clostridioides difficile [6] it was less than 2 ng/mL. Also, the MIC against Clostridioides difficile [7] was more than 256000 ng/mL; in the assay on Clostridioides difficile [8], less than 2 ng/mL; in the assay with Clostridioides difficile [9], more than 32000 ng/mL.

The term MIC denotes the least concentration at which growth counts as inhibited. Read a high MIC as a need for much substance.
